# From ChEMBL document CHEMBL1146752, “Oxamyl dipeptide caspase inhibitors developed for the treatment of stroke” (Bioorg Med Chem Lett, 2004)
# What was measured:
# Homo sapiens [1] = species on record: Homo sapiens; assay: Inhibitory activity against human monocyte; assay type: functional
# In short: (§1)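 Human cells (monocytes; THP-1 line) in a caspase-1-dependent cellular assay run for 24 h at 37 °C. Read-out is IC50 (µM).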
# Homo sapiens [2] = species on record: Homo sapiens; assay: Inhibitory activity against human monocyte at the concentration of 10 uM; assay type: functional
# In short: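 Human monocyte caspase-1-dependent cellular assay. Compound tested at a single 10 µM concentration. Read-out is percent inhibition.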
# Caspase-9 = target: T1, Caspase-9 (Homo sapiens, UniProt P55211); assay: Binding affinity towards human Caspase-9
# T1 sequence (P55211 whole entry): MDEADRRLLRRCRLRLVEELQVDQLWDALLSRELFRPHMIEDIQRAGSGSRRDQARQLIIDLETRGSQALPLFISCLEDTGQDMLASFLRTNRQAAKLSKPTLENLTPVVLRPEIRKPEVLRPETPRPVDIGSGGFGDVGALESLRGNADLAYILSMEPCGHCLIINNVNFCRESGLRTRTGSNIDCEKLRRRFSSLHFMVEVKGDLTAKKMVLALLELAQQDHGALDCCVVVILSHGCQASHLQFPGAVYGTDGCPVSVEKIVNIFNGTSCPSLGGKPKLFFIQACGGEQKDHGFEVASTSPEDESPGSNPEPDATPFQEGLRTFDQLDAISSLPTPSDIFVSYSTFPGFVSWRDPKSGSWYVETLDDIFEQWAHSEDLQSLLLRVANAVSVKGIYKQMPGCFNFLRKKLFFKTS
# Jurkat = assay: Inhibitory activity evaluated against human jurkat cell line in cellular assay; assay type: functional, cell-based
# In short: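 Human Jurkat cells, in an assay where caspase-8 is relevant but other caspases also contribute. Run for 24 h at 37 °C. Read-out is IC50 (µM).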
# THP-1 = assay: Inhibitory activity evaluated against human THP-1 cell line in cellular assay; assay type: functional, cell-based; in short: as §1
# Rattus norvegicus = species on record: Rattus norvegicus; assay: Inhibitory activity evaluated against rat Con A embryonic cortical neurons in cellular assay; assay type: functional
# SKW 6.4 = assay: Inhibitory activity was evaluated against human SKW 6.4 cell line in cellular assay; assay type: functional, cell-based
# In short: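 Cellular assay (Con A; SKW 6.4 cells) run for 24 h at 37 °C. Read-out is IC50 (µM).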
IC50 (Homo sapiens [1]) [µM],IC50 (Caspase-9) [nM],IC50 (Jurkat) [nM],IC50 (THP-1) [nM],IC50 (SKW 6.4) [nM],SMILES,inhibition at 10 µM (Homo sapiens [2]) [%],IC50 (Rattus norvegicus) [nM]
–,160,–,–,–,CC(C)C[C@H](NC(=O)CNc1cccc2ccccc12)C(=O)N[C@H](C=O)CC(=O)O,18,–
–,–,2.2,1850,340,CC(C)[C@H](NC(=O)C(=O)Nc1ccccc1C(C)(C)C)C(=O)N[C@@H](CC(=O)O)C(=O)COc1c(F)c(F)cc(F)c1F,–,5680
–,–,16,160,110,CC(C)[C@H](NC(=O)C(=O)Nc1ccccc1Cl)C(=O)N[C@@H](CC(=O)O)C(=O)COc1c(F)c(F)cc(F)c1F,–,300
–,–,140,1430,2200,CC(C)[C@H](NC(=O)C(=O)Nc1ccccn1)C(=O)N[C@@H](CC(=O)O)C(=O)COc1c(F)c(F)cc(F)c1F,–,9400
–,–,310,400,1200,COc1ccccc1NC(=O)C(=O)N[C@H](C(=O)N[C@@H](CC(=O)O)C(=O)COc1c(F)c(F)cc(F)c1F)C(C)C,–,2500
–,–,10,410,150,CC(C)[C@H](NC(=O)C(=O)Nc1ccc(I)cc1F)C(=O)N[C@@H](CC(=O)O)C(=O)COc1c(F)c(F)cc(F)c1F,–,700
–,–,30,610,2450,CC(C)[C@H](NC(=O)C(=O)Nc1ccc(Cl)c2ccccc12)C(=O)N[C@@H](CC(=O)O)C(=O)COc1c(F)c(F)cc(F)c1F,–,750
–,–,0.7,700,380,CC(C)[C@H](NC(=O)C(=O)Nc1ccc2ccccc2c1)C(=O)N[C@@H](CC(=O)O)C(=O)COc1c(F)c(F)cc(F)c1F,–,3280

# Second part, the molecule before the results:
SMILES,IC50 (Homo sapiens [1]) [µM],IC50 (Caspase-9) [nM],IC50 (Jurkat) [nM],IC50 (THP-1) [nM],IC50 (SKW 6.4) [nM],inhibition at 10 µM (Homo sapiens [2]) [%],IC50 (Rattus norvegicus) [nM]
CC(C)C[C@H](NC(=O)C(=O)Nc1cccc2ccccc12)C(=O)N[C@H](C=O)CC(=O)O,3.08,230,–,–,–,79,–
CC(C)C[C@H](NC(=O)COc1cccc2ccccc12)C(=O)N[C@H](C=O)CC(=O)O,–,2720,–,–,–,17,–
CC(C)[C@H](NC(=O)C(=O)Nc1cccc2cc3ccccc3cc12)C(=O)N[C@@H](CC(=O)O)C(=O)COc1c(F)c(F)cc(F)c1F,–,–,10,220,1960,–,850
CC(C)[C@H](NC(=O)C(=O)NC1CCCc2ccccc21)C(=O)N[C@@H](CC(=O)O)C(=O)COc1c(F)c(F)cc(F)c1F (some centres undefined),–,–,370,2910,860,–,2400
CC(C)[C@H](NC(=O)C(=O)Nc1cnccn1)C(=O)N[C@@H](CC(=O)O)C(=O)COc1c(F)c(F)cc(F)c1F,–,–,170,1440,19100,–,5900
CC(C)[C@H](NC(=O)C(=O)NC1CCCCC1)C(=O)N[C@@H](CC(=O)O)C(=O)COc1c(F)c(F)cc(F)c1F,–,–,60,720,1780,–,6120
CC(C)[C@H](NC(=O)C(=O)NN(c1ccccc1)c1ccccc1)C(=O)N[C@@H](CC(=O)O)C(=O)COc1c(F)c(F)cc(F)c1F,–,–,190,780,2240,–,4870
CC(C)[C@H](NC(=O)C(=O)Nc1ccc2cc3ccccc3cc2c1)C(=O)N[C@@H](CC(=O)O)C(=O)COc1c(F)c(F)cc(F)c1F,–,–,150,660,750,–,550
CC(C)[C@H](NC(=O)C(=O)NCc1ccccc1)C(=O)N[C@@H](CC(=O)O)C(=O)COc1c(F)c(F)cc(F)c1F,–,–,77.1,570,910,–,1500
COc1cc(CNC(=O)C(=O)N[C@H](C(=O)N[C@@H](CC(=O)O)C(=O)COc2c(F)c(F)cc(F)c2F)C(C)C)cc(OC)c1OC,–,–,1550,3500,18300,–,9000
CC(C)[C@H](NC(=O)C(=O)Nc1cc(F)c(F)c(F)c1F)C(=O)N[C@@H](CC(=O)O)C(=O)COc1c(F)c(F)cc(F)c1F,–,–,40,570,1190,–,3500
CC(C)[C@H](NC(=O)C(=O)Nc1c(F)cccc1F)C(=O)N[C@@H](CC(=O)O)C(=O)COc1c(F)c(F)cc(F)c1F,–,–,136,380,1630,–,1000
CC(C)[C@H](NC(=O)C(=O)NNc1ccccc1)C(=O)N[C@@H](CC(=O)O)C(=O)COc1c(F)c(F)cc(F)c1F,–,–,2350,6580,9900,–,20000
